Screening data: PubChem, several laboratories
Hits are enriched below; roughly 4.5% of the tested compounds scored in any of these assays.
CHOP UPR activ: activators of apoptotic arm of unfolded protein response (CHOP); CHO-CHOP luciferase reporter, UPR activation, luminescence; percent of tunicamycin response over DMSO baseline; activation, % at 10 µM; 330,000 tested, 0.34% active;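 active = at 10 µM dose, activation of 40% or more, normalized to positive control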;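 note: 100% = tunicamycin at 10 µg/mL and 0% = DMSO alone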
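System: CHO-CHOP luciferase reporter cell line | Buffer or medium: F12 medium containing 10% fetal bovine serum | Doses: One dose, 10 µM in 0.5% DMSO | Times: 6 h compound exposure at 37 °C after overnight seeding | Signal: Luciferase luminescence | Read-out: % activation vs tunicamycin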
UPR XBP1 act: adaptive UPR (XBP1) activation; CHO-XBP1 luciferase reporter, IRE1-XBP1 UPR activation, luminescence; percent of tunicamycin response, DMSO as zero; activation, % at 20 µM; 330,000 tested, 0.33% active;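 active = versus positive control, 20 µM dose yields 30% or more activation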;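 note: 100% = tunicamycin at 10 µg/mL and 0% = DMSO only wells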
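Material – CHO cell line with stable XBP1 luciferase reporter · Buffer or medium – F12 plus 10% FBS · Compound – single point, 20 µM final compound, 1% DMSO · Schedule – 16-18 h cell attachment at 37 °C, then 6 h compound exposure · Signal – Steady-Glo luminescence read · Benchmarks – high control tunicamycin 10 µg/mL final, low control DMSO vehicle only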
p97 ATPase inh: inhibitors of human p97 ATPase | P55072 | recombinant p97 ATPase, Kinase-Glo ATP luminescence, 3 h | inhibition, % at 8 µM | 220,000 tested, 0.42% active; in the data active = inhibition above about 15%;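 note: 0% = DMSO vehicle and 100% = wells lacking enzyme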
Target sequence (P55072 whole entry, looked up): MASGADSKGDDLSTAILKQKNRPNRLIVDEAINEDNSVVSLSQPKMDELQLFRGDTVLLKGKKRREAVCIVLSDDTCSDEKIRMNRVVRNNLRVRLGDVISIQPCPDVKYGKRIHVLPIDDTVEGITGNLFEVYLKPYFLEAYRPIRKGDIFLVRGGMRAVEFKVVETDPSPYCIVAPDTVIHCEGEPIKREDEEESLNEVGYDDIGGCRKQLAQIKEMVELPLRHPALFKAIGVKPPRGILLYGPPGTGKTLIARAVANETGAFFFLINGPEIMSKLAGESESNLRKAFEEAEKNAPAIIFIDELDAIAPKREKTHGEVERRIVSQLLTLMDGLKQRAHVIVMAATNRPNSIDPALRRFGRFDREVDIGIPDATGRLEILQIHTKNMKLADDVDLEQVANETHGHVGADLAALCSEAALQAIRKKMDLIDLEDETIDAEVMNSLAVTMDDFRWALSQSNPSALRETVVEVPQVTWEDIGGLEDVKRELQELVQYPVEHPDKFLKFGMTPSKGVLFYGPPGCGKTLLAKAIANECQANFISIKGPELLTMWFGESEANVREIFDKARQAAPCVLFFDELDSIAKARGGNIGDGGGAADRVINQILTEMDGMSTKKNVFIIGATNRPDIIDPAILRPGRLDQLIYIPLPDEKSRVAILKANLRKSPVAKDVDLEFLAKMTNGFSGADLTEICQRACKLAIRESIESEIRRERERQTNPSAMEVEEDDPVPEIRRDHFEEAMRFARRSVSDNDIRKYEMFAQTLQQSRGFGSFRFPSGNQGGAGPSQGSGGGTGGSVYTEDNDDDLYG
CHOP inh: blocks CHOP induction under ER stress; CHO-K1 CHOP-promoter luciferase, tunicamycin-induced, 15-18 h; inhibition, % at 10 µM; 220,000 tested, 3.8% active; AID 2732;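 active = compounds that reduced the stress-induced luciferase reporter signal by more than about 70% of percent inhibition, limit read from the data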;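 note: 0% = tunicamycin plus vehicle and 100% = wells without tunicamycin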
HCV NS3 hel inh: HCV NS3 helicase inhibition; NS3 helicase DNA unwinding, Cy5 molecular beacon fluorescence; inhibition, % at 10.9 µM; 290,000 tested, 0.56% active;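 active = inhibition above the mean of all tested compounds plus 3 SD, set per campaign, cut at about 35% in these data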;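 note: 0% = DMSO wells and 100% = thioflavine S control wells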
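assay system = NS3 helicase fragment of HCV | buffer or medium = MOPS pH 6.5, MgCl2, DTT, Tween20, BSA | timing = 60 min unwinding reaction at 25 °C after ATP addition | signal = Cy5 beacon fluorescence read at start and 1 h | read-out basis = % inhibition of unwinding | control set = low DMSO, high thioflavine S at 110 µM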
PfM18AAP inh: blocks P. falciparum M18 aspartyl aminopeptidase; recombinant PfM18AAP, H-Glu-NHMec fluorogenic cleavage; inhibition, % at 7.35 µM; 290,000 tested, 1.2% active;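 active = inhibition above the campaign mean inhibition over all tested compounds plus 3 SD, cut at about 28% in these data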;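 note: 0% = plate median of test compound wells and 100% = 2 mM ZnCl2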
Active calls of the source: *; nt = no result shown.

SMILES	CHOP UPR activ	UPR XBP1 act	p97 ATPase inh	CHOP inh	HCV NS3 hel inh	PfM18AAP inh
CCOc1cccc(C(=O)Nc2nnc(-c3ccco3)s2)c1	-2	-6	4	74*	6	-5
Cc1ccc(OCC(=O)O/N=C(\N)Cc2ccc(Cl)cc2)cc1	-1	2	-10	77*	-1	-3
O=C(Nc1ccc(N2CCOCC2)c(S(=O)(=O)Nc2ccccc2Cl)c1)c1ccc(F)cc1	0	-2	nt	nt	nt	nt
CC(=O)C(Sc1nc(NC(C)(C)C)nc(N(C)C)n1)C(C)=O	1	-1	-4	73*	-13	0
COc1ccc(/C=C2\SC(=O)N(CC(=O)NNC(=O)c3ccccc3O)C2=O)cc1	1	-1	1	78*	7	6
COc1cc([N+](=O)[O-])ccc1NC(=S)Nc1cc(C(=O)OC(C)C)cc(C(=O)OC(C)C)c1	15	0	-2	85*	-3	1
CC(Cc1ccco1)NC(=O)c1ccc(C(F)(F)F)cc1 (stereo unspecified)	4	-3	nt	nt	13	-2
Cc1cccc(CSc2ccc(S(=O)(=O)N3CCCC3)cn2)c1	-1	-1	nt	nt	nt	nt
COc1cccc(/C=N/Nc2nc(Nc3ccc([N+](=O)[O-])cc3)nc(N3CCCC3)n2)c1O	7	8	10	89*	-64	3
Cc1ccc(CC(=S)N2CCOCC2)cc1	0	1	2	-6	12	29*
O=c1c(NCCc2ccc(Cl)cc2)c(-c2ccccc2)c1=O	1	-3	nt	nt	14	-7
CCCCn1c(SCC(=O)Nc2nnc(C(C)C)s2)nc2c1c(=O)n(C)c(=O)n2C	-2	1	-2	49	-3	2
O=C(Nc1ccccn1)c1sc2cccc(F)c2c1Cl	-4	-2	2	78*	6	-17
O=C(CCS(=O)(=O)c1ccc(Cl)cc1)Nc1nnc(-c2ccco2)o1	0	-5	nt	nt	nt	nt
COc1cccc(OCC(=O)NNC(=O)c2ccc(-c3ccccc3)cc2)c1	0	1	6	80*	-8	-11
Cc1ccc(NC(=S)NC(=O)c2ccc(-c3ccc(Cl)cc3)o2)c(O)c1	1	-2	4	12	-5	2
CC(C)c1nc(SCC(=O)N2CCN(c3ccccc3)CC2)c2c(=O)n(C)c(=O)n(C)c2n1	3	0	4	70*	0	1
CNNC(=S)Nc1cccc(C(F)(F)F)c1	-2	-3	7	8	1	29*
COc1ccc(C2=CC3=C(Br)C(=O)C(C)(O)C(=O)C3=CO2)cc1 (stereo unspecified)	2	-2	nt	95*	nt	nt
COc1ccc(C2NC(=O)CCC2[N+](=O)[O-])c(OC)c1OC (stereo unspecified)	-1	-6	nt	nt	10	-2
c1ccc(COc2ccc3nocc3c2)cc1	4	5	nt	nt	nt	nt
O=C1c2cccc3c([N+](=O)[O-])ccc(c23)C(=O)N1O	-3	22	nt	nt	9	26
CCOc1ccc(NC(=O)C2CCCN(C)C2)cc1 (stereo unspecified)	0	-1	12	6	16	2
CCc1ccccc1NCC(=O)Nc1ccc(Cl)c(C(F)(F)F)c1	0	0	-9	79*	-11	8
Nc1c(C(=O)NCc2ccc(F)cc2)c2nc3ccccc3nc2n1CCCN1CCOCC1	2	3	-3	-30	-20	3
CCSc1nnc(NC(=O)CSc2nc(CC)nc3c2c(=O)n(C)c(=O)n3C)s1	0	-3	-4	82*	-1	-14
Oc1ccc(C23CC4CC(CC(C4)C2)C3)cc1O	nt	nt	nt	nt	11	90*
Cc1cc(N2CCN(c3cccc(C(F)(F)F)c3)CC2)n2ncnc2n1	1	2	7	44	-8	-6
